From publication PMC7156834 (Cancer Science, 2020)
Where two headings read alike, the source gives them in different places. No end group written: not given here.

Legend:
[1] = tested on: survivin in MDA‐MB‐231 cells; test: Western blot of survivin protein expression, MDA-MB-231; type: cell-based, human; conditions: 10 or 40 μmol L^−1, 48 h, vs vehicle control, n = 3
[2] = tested on: human serum albumin (HSA); test: QCM response to human serum albumin-immobilized sensor chip; type: binding; conditions: QCM sensorgram, result in words
How it was run: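 Quartz crystal microbalance run with an HSA-immobilized sensor chip. Test compound added to the cuvette in successive portions, giving overall cuvette concentrations that start at 1 and 10 nmol L⁻¹. Frequency change recorded over time as the binding response.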

[3] = tested on: MCF‐10A cells; test: Cell proliferation assay; type: cell-based, human; conditions: MTT, 1, 10 or 100 µmol L^−1, 48 h
How it was run: (§1)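 Cells treated 48 h with test compound at 1, 10 or 100 µmol L⁻¹, or with 1% DMSO solvent alone. Culture media: MIA PaCa-2 in low-glucose DMEM with 10% FBS; MCF-10A in DMEM/F-12 with 5% horse serum, EGF, insulin and hydrocortisone. MTT added for 4 h, then cells lysed in DMSO. OD read at 570 nm (650 nm correction). Viability expressed relative to DMSO-treated cells (100%). Mean ± SD, n = 5–6; Kruskal-Wallis test with Dunn's post hoc test.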

[4] = tested on: survivin in MIA PaCa‐2 cells; test: Western blot of survivin protein expression, MIA PaCa-2; type: cell-based, human; conditions: 40 µmol L^−1, 48 h, P = .366, without statistical significance, n = 3
[5] = biological target: recombinant human survivin (Homo sapiens, UniProt O15392); test: Saturation binding assay of peptides to recombinant survivin protein; conditions: QCM sensorgram, result in words
How it was run: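 Quartz crystal microbalance. Recombinant human survivin (40 μg/mL) amide-coupled to the gold electrode of the sensor chip, with the chip soaked in buffer. 8 μL aliquots of test peptide solutions (10–256 μmol L⁻¹ as injected) added sequentially to the cuvette. Frequency change monitored over time. Kd derived by kinetic analysis using a one-binding-site model.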

[6] = tested on: cleaved caspase‐3 in MIA PaCa‐2 cells; test: Western blot of cleaved caspase-3, MIA PaCa-2; type: cell-based, human; conditions: even at 10 µmol L^−1, 48 h, vs untreated cells, n = 3
[7] = tested on: MIA PaCa‐2 cells; test: Flow cytometry, annexin V-FITC/PI apoptosis; type: cell-based, human; conditions: n = 3
[8] = tested on: MDA‐MB‐231 cells; test: Cell proliferation assay; type: cell-based, human; conditions: MTT, different concentrations, 48 h
[9] = tested on: MIA PaCa‐2 cells; test: Cell proliferation assay; type: cell-based, human; conditions: MTT, different concentrations, 48 h
How it was run: as §1

[10] = biological target: T1, recombinant human survivin (human, UniProt O15392); test: quartz crystal microbalance
[11] = biological target: T1, recombinant human survivin; test: quartz crystal microbalance; remark: listed apart in the source

T1 sequence (O15392 whole entry): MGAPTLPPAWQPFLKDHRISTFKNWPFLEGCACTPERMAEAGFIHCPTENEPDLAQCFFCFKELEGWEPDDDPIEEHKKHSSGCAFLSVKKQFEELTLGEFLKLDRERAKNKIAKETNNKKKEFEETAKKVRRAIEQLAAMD
Chain of recombinant human survivin (Homo sapiens, UniProt O15392) (O15392 whole entry): as above

CSCC[C@H](NC(=O)[C@H](CC(C)C)NC(=O)[C@H](CCCCN)NC(=O)[C@H](CCC(N)=O)NC(=O)[C@H](CC(=O)O)NC(=O)CCCCCNC(=O)[C@@H](CCCNC(=N)N)NC(=O)[C@@H](CCCNC(=N)N)NC(=O)[C@@H](CCCNC(=N)N)NC(=O)[C@@H](CCCNC(=N)N)NC(=O)[C@@H](CCCNC(=N)N)NC(=O)[C@@H](CCCNC(=N)N)NC(=O)[C@@H](CCCNC(=N)N)NC(=O)[C@@H](CCCNC(=N)N)NC(=O)[C@@H](CCCNC(=N)N)NC(C)=O)C(=O)N[C@@H](CCC(=O)O)C(=O)N[C@@H](Cc1ccccc1)C(N)=O [r9‐INC16‐22]
protein expression level of survivin in MDA‐MB‐231 cells [1]: Neither the treatment with r9‐INC16‐22 at a concentration of 10 μmol L^−1 nor at 40 μmol L^−1 showed any significant decrease
QCM response to HSA-immobilized sensor chip [2]: no significant response
antiproliferative effect on MCF‐10A cells (in words) [3]: No marked antiproliferative effect
protein expression level of survivin in MIA PaCa‐2 cells [4]: apparently reduced the protein level
QCM response to survivin-immobilized sensor chip [5]: strongly responded to survivin in a dose‐dependent manner
expression of cleaved caspase‐3 in MIA PaCa‐2 cells [6]: significantly increased
early apoptosis rate ([7]; MIA PaCa‐2, 10 μmol L^−1, 24 h): 52.4%
late apoptosis and necrosis rate ([7]; MIA PaCa‐2, 10 μmol L^−1, 24 h): 29.4%
early apoptosis rate ([7]; MIA PaCa‐2, 50 μmol L^−1, 24 h): 49.6%
late apoptosis and necrosis rate ([7]; MIA PaCa‐2, 50 μmol L^−1, 24 h): 44.2%

Ac-rrrrrrrrr-ahx-QLDMFKE-NH2 [r9‐scINC16‐22]
antiproliferative effect on MDA‐MB‐231 cells (in words) [8]: no significant antiproliferative effect
QCM response to survivin-immobilized sensor chip [5]: negligible response
antiproliferative effect on MIA PaCa‐2 cells (in words) [9]: no significant antiproliferative effect

LCNMDNKD-NH2 [INC_(23-30)]
Kd [10]: 117 nM

EEAERMFTR-NH2 [INC_(39-47)]
Kd [10]: 135 nM

DQKLMEF-NH2 [INC_(16-22)]
Kd [10]: 91.4 nM

LVWLEEIQ-NH2 [INC_(31-38)]
Kd [10]: 108 nM

DQKLMEFLCNMDNKDLVWL-NH2 [INC_(16-34)]
Kd [11]: 160 nM

B1: FITC-INC_(16-22) (peptide)
peptide: DQKLMEF
HELM: PEPTIDE1{[O=C1OC2(c3ccc(O)cc3Oc3cc(O)ccc32)c2ccc(NC(=S)[*:2])cc21].[O=C(CCCCCN[*:1])[*:2]].D.Q.K.L.M.E.F.[am]}$$$$V2.0
SMILES: CSCC[C@H](NC(=O)[C@H](CC(C)C)NC(=O)[C@H](CCCCN)NC(=O)[C@H](CCC(N)=O)NC(=O)[C@H](CC(=O)O)NC(=O)CCCCCNC(=S)Nc1ccc2c(c1)C(=O)OC21c2ccc(O)cc2Oc2cc(O)ccc21)C(=O)N[C@@H](CCC(=O)O)C(=O)N[C@@H](Cc1ccccc1)C(N)=O
Kd [11]: 66 nM

CDQKLMEF-NH2 [INC_(15-22)]
Kd [11]: 248 nM

QLDMFKE-NH2 [scINC_(16-22)]
Kd [11]: > 300 nM

DNKDLVWL-NH2 [INC_(27-34)]
Kd [10]: 255 nM

GPIHLLEL-NH2 [INC_(7-14)]
Kd [10]: 214 nM
